# Measured values pooled from the literature.
# Target: Insulin-like growth factor 1 receptor (IGF1R, Homo sapiens, UniProt P08069)
# Observed: enzyme activity
# Mode: inhibitor
SMILES,method,concentration,remaining activity [%]
FC(F)c1nc2ccccc2n1-c1nc(N2CCOCC2)nc(N2CCOCC2)n1,,10 µM,87
CCN(CC)CCNC(=O)c1c(C)[nH]c(/C=C2\C(=O)Nc3ccc(F)cc32)c1C,,1 µM,67
CCCOc1ccc(OC)c(F)c1C(=O)c1ccc(C(=O)N[C@@H]2CNC[C@H]2NC(=O)c2ccc3[nH]ncc3c2)cc1,,10 µM,90
O=C(Nc1cnn(-c2csc(C(=O)NC3COC3)c2)c1)Nc1c(F)cccc1Cl,,5 µM,94.9
CC(C)(C)c1nc2c(s1)c1nc(N)ncc1c1ccc(NS(=O)(=O)c3c(F)cccc3F)c(F)c12,radiometric,1 µM,100
CCN(CC)c1ccc(C2=NNC(=O)CC2C)cc1[N+](=O)[O-] (stereo not shown),,10 µM,86
Cc1cnc(NC2CCOCC2)nc1-n1cnc(C(=O)NC(CN)c2cc(F)cc(Cl)c2)c1 (stereo not shown),radiometric,1 µM,103
COc1cc(Nc2cnc(C#N)c(O[C@H](C)CN(C)C)n2)ncc1-c1cnn(C)c1,radiometric,1 µM,100
Cc1[nH]c(/C=C2\C(=O)Nc3ccc(F)cc32)c(C)c1C(=O)N[C@H]1CCN(C(=O)N(C)C)C1,,1 µM,106
Cc1sc(C(=O)NC2COC2)cc1-n1cc(NC(=O)Nc2c(F)cccc2Cl)cn1,,10 µM,102
Oc1cccc(-c2nc(N3CCOCC3)c3oc4ncccc4c3n2)c1,,10 µM,54
CC(C)(O)[C@H]1CC[C@H](Nc2ccc3ncc(-c4cccc(C(F)(F)F)c4)n3n2)CC1,,1 µM,99.2
Nc1nc(Nc2ccccc2)sc1C(=O)c1c(F)cccc1F,,10 µM,80
